# Source: ChEMBL document CHEMBL1221337, “The unsaturated acyclic nucleoside analogues bearing a sterically constrained (Z)-4'-benzamido-2'-butenyl moiety: Synthesis, X-ray crystal structure study, cytostatic and antiviral activity evaluations” (Bioorg Med Chem, 2010)
# Activity calls are given as the source filed them. No cut-off for these calls is given here.
# Test system: Vesicular stomatitis virus
# Assay: Antiviral activity against Vesicular stomatitis virus infected in HEL cells assessed as inhibition of virus-induced cytopathicity
# Format: functional, organism-based
# Settings: not given
row,SMILES,inhibition
1,Nc1ccn(C/C=C\CNC(=O)c2ccc(F)cc2)c(=O)n1,inactive
2,O=C(NC/C=C\Cn1ccc(=O)[nH]c1=O)c1ccccc1,inactive
3,O=C(NC/C=C\Cn1cc(F)c(=O)[nH]c1=O)c1ccccc1,inactive

# Test system: Vaccinia virus
# Assay: Antiviral activity against Vaccinia virus infected in HEL cells assessed as inhibition of virus-induced cytopathicity
# Format: functional, organism-based
# Settings: Orthopoxvirus vaccinia
row,SMILES,inhibition
1,Nc1ccn(C/C=C\CNC(=O)c2ccc(F)cc2)c(=O)n1,inactive
2,O=C(NC/C=C\Cn1ccc(=O)[nH]c1=O)c1ccccc1,inactive
3,O=C(NC/C=C\Cn1cc(F)c(=O)[nH]c1=O)c1ccccc1,inactive

# Test system: Vesicular stomatitis virus
# Assay: Antiviral activity against Vesicular stomatitis virus infected in human HeLa cells assessed as inhibition of virus-induced cytopathicity
# Format: functional, organism-based
# Settings: not given
# How it was run: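 Confluent HeLa cultures were infected with 100 CCID50 of virus. Unadsorbed virus was removed after 1 h, and compound was added at serial concentrations (200, 40, 8…). Viral cytopathic effect was read when untreated virus-infected control wells reached full cytopathicity.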
row,SMILES,inhibition
1,Nc1ccn(C/C=C\CNC(=O)c2ccc(F)cc2)c(=O)n1,inactive
2,O=C(NC/C=C\Cn1ccc(=O)[nH]c1=O)c1ccccc1,inactive
3,O=C(NC/C=C\Cn1cc(F)c(=O)[nH]c1=O)c1ccccc1,inactive

# Test system: Human alphaherpesvirus 2
# Assay: Antiviral activity against HSV2 G infected in HEL cells assessed as inhibition of virus-induced cytopathicity
# Format: functional, organism-based
# Settings: strain G
# How it was run: (§1)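 Confluent cell monolayers in 96-well plates were inoculated with 100 CCID50 of virus. After 1 h adsorption, residual virus was removed. Cultures were then incubated with test compound at varying concentrations (200, 40, 8... µM). Viral cytopathicity was scored once it reached completion in untreated infected controls. Host cells: HEL for HSV-1 KOS and HSV-2 G; Vero for the Vero lines; HeLa for the HeLa lines.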
row,SMILES,inhibition
1,Nc1ccn(C/C=C\CNC(=O)c2ccc(F)cc2)c(=O)n1,inactive
2,O=C(NC/C=C\Cn1ccc(=O)[nH]c1=O)c1ccccc1,inactive
3,O=C(NC/C=C\Cn1cc(F)c(=O)[nH]c1=O)c1ccccc1,inactive

# Test system: Human respirovirus 3
# Assay: Antiviral activity against Parainfluenza 3 infected in Vero cells assessed as inhibition of virus-induced cytopathicity
# Format: functional, organism-based
# Settings: not given
# How it was run: as §1
row,SMILES,inhibition
1,Nc1ccn(C/C=C\CNC(=O)c2ccc(F)cc2)c(=O)n1,inactive
2,O=C(NC/C=C\Cn1ccc(=O)[nH]c1=O)c1ccccc1,inactive
3,O=C(NC/C=C\Cn1cc(F)c(=O)[nH]c1=O)c1ccccc1,inactive

# Test system: SK-BR-3
# Assay: Cytotoxicity against human SK-BR-3 cells after 72 hrs by MTT assay
# Format: functional, cell-based
# Settings: SK-BR-3, 72 h
# How it was run: (§2)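 Adherent cells were plated at 3000–6000 cells/well on day 0, according to doubling time. Compound was added as five 10-fold dilutions (1 × 10⁻⁸–1 × 10⁻⁴ M), with DMSO ≤0.1%, and incubated 72 h. Read-out was MTT absorbance converted to percentage growth versus untreated wells on the same plate. IC50 was obtained by linear regression between bracketing concentrations; the highest concentration was reported as ">" if not reached. Quadruplicates, three experiments.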
row,SMILES,IC50 [µM]
1,Nc1ccn(C/C=C\CNC(=O)c2ccc(F)cc2)c(=O)n1,> 100
2,O=C(NC/C=C\Cn1ccc(=O)[nH]c1=O)c1ccccc1,> 100
3,O=C(NC/C=C\Cn1cc(F)c(=O)[nH]c1=O)c1ccccc1,> 100

# Test system: HeLa
# Assay: Cytotoxicity against human HeLa cells after 72 hrs by MTT assay
# Format: functional, cell-based
# Settings: not given
# How it was run: as §2
row,SMILES,IC50 [µM]
1,Nc1ccn(C/C=C\CNC(=O)c2ccc(F)cc2)c(=O)n1,> 100
2,O=C(NC/C=C\Cn1ccc(=O)[nH]c1=O)c1ccccc1,4.9
3,O=C(NC/C=C\Cn1cc(F)c(=O)[nH]c1=O)c1ccccc1,> 100

# Test system: MCF7
# Assay: Cytotoxicity against human MCF7 cells after 72 hrs by MTT assay
# Format: functional, cell-based
# Settings: MCF7, 72 h
# How it was run: as §2
row,SMILES,IC50 [µM]
1,Nc1ccn(C/C=C\CNC(=O)c2ccc(F)cc2)c(=O)n1,> 100
2,O=C(NC/C=C\Cn1ccc(=O)[nH]c1=O)c1ccccc1,> 100
3,O=C(NC/C=C\Cn1cc(F)c(=O)[nH]c1=O)c1ccccc1,> 100

# Test system: HEp-2
# Assay: Cytotoxicity against human Hep2 cells after 72 hrs by MTT assay
# Format: functional, cell-based
# Settings: HEp-2, 72 h
# How it was run: as §2
row,SMILES,IC50 [µM]
1,Nc1ccn(C/C=C\CNC(=O)c2ccc(F)cc2)c(=O)n1,> 100
2,O=C(NC/C=C\Cn1ccc(=O)[nH]c1=O)c1ccccc1,> 100
3,O=C(NC/C=C\Cn1cc(F)c(=O)[nH]c1=O)c1ccccc1,87.5

# Test system: SW-620
# Assay: Cytotoxicity against human SW620 cells after 72 hrs by MTT assay
# Format: functional, cell-based
# Settings: SW-620, 72 h
# How it was run: as §2
row,SMILES,IC50 [µM]
1,Nc1ccn(C/C=C\CNC(=O)c2ccc(F)cc2)c(=O)n1,> 100
2,O=C(NC/C=C\Cn1ccc(=O)[nH]c1=O)c1ccccc1,> 100
3,O=C(NC/C=C\Cn1cc(F)c(=O)[nH]c1=O)c1ccccc1,> 100

# Test system: MIA PaCa-2
# Assay: Cytotoxicity against human MIAPaCa2 cells after 72 hrs by MTT assay
# Format: functional, cell-based
# Settings: MIA PaCa-2, 72 h
# How it was run: as §2
row,SMILES,IC50 [µM]
1,Nc1ccn(C/C=C\CNC(=O)c2ccc(F)cc2)c(=O)n1,> 100
2,O=C(NC/C=C\Cn1ccc(=O)[nH]c1=O)c1ccccc1,> 100
3,O=C(NC/C=C\Cn1cc(F)c(=O)[nH]c1=O)c1ccccc1,> 100

# Test system: not listed separately
# Assay: Cytotoxicity against human WI38 cells after 72 hrs by MTT assay
# Format: cell-based
# Settings: WI-38, 72 h
# How it was run: as §2
row,SMILES,IC50 [µM]
1,Nc1ccn(C/C=C\CNC(=O)c2ccc(F)cc2)c(=O)n1,4
2,O=C(NC/C=C\Cn1ccc(=O)[nH]c1=O)c1ccccc1,6.6
3,O=C(NC/C=C\Cn1cc(F)c(=O)[nH]c1=O)c1ccccc1,> 100

# Test system: Human alphaherpesvirus 1
# Assay: Antiviral activity against HSV1 KOS infected in HEL cells assessed as inhibition of virus-induced cytopathicity
# Format: functional, organism-based
# Settings: not given
# How it was run: as §1
row,SMILES,inhibition
1,Nc1ccn(C/C=C\CNC(=O)c2ccc(F)cc2)c(=O)n1,inactive
2,O=C(NC/C=C\Cn1ccc(=O)[nH]c1=O)c1ccccc1,inactive
3,O=C(NC/C=C\Cn1cc(F)c(=O)[nH]c1=O)c1ccccc1,inactive

# Test system: Mammalian orthoreovirus 1
# Assay: Antiviral activity against Reovirus 1 infected in Vero cells assessed as inhibition of virus-induced cytopathicity
# Format: functional, organism-based
# Settings: not given
# How it was run: as §1
row,SMILES,inhibition
1,Nc1ccn(C/C=C\CNC(=O)c2ccc(F)cc2)c(=O)n1,inactive
2,O=C(NC/C=C\Cn1ccc(=O)[nH]c1=O)c1ccccc1,inactive
3,O=C(NC/C=C\Cn1cc(F)c(=O)[nH]c1=O)c1ccccc1,inactive

# Test system: Sindbis virus
# Assay: Antiviral activity against Sindbis virus infected in Vero cells assessed as inhibition of virus-induced cytopathicity
# Format: functional, organism-based
# Settings: not given
# How it was run: as §1
row,SMILES,inhibition
1,Nc1ccn(C/C=C\CNC(=O)c2ccc(F)cc2)c(=O)n1,inactive
2,O=C(NC/C=C\Cn1ccc(=O)[nH]c1=O)c1ccccc1,inactive
3,O=C(NC/C=C\Cn1cc(F)c(=O)[nH]c1=O)c1ccccc1,inactive

# Test system: Coxsackievirus B4
# Assay: Antiviral activity against Coxsackievirus B4 infected in Vero cells assessed as inhibition of virus-induced cytopathicity
# Format: functional, organism-based
# Settings: not given
# How it was run: as §1
row,SMILES,inhibition
1,Nc1ccn(C/C=C\CNC(=O)c2ccc(F)cc2)c(=O)n1,inactive
2,O=C(NC/C=C\Cn1ccc(=O)[nH]c1=O)c1ccccc1,inactive
3,O=C(NC/C=C\Cn1cc(F)c(=O)[nH]c1=O)c1ccccc1,inactive

# Test system: Punta Toro virus
# Assay: Antiviral activity against Punta Toro virus infected in Vero cells assessed as inhibition of virus-induced cytopathicity
# Format: functional, organism-based
# Settings: not given
# How it was run: as §1
row,SMILES,inhibition
1,Nc1ccn(C/C=C\CNC(=O)c2ccc(F)cc2)c(=O)n1,inactive
2,O=C(NC/C=C\Cn1ccc(=O)[nH]c1=O)c1ccccc1,inactive
3,O=C(NC/C=C\Cn1cc(F)c(=O)[nH]c1=O)c1ccccc1,inactive

# Test system: Coxsackievirus B4
# Assay: Antiviral activity against Coxsackievirus B4 infected in human HeLa cells assessed as inhibition of virus-induced cytopathicity
# Format: functional, organism-based
# Settings: not given
# How it was run: as §1
row,SMILES,inhibition
1,Nc1ccn(C/C=C\CNC(=O)c2ccc(F)cc2)c(=O)n1,inactive
2,O=C(NC/C=C\Cn1ccc(=O)[nH]c1=O)c1ccccc1,inactive
3,O=C(NC/C=C\Cn1cc(F)c(=O)[nH]c1=O)c1ccccc1,inactive

# Test system: Respiratory syncytial virus
# Assay: Antiviral activity against Respiratory syncytial virus infected in human HeLa cells assessed as inhibition of virus-induced cytopathicity
# Format: functional, organism-based
# Settings: not given
# How it was run: as §1
row,SMILES,inhibition
1,Nc1ccn(C/C=C\CNC(=O)c2ccc(F)cc2)c(=O)n1,inactive
2,O=C(NC/C=C\Cn1ccc(=O)[nH]c1=O)c1ccccc1,inactive
3,O=C(NC/C=C\Cn1cc(F)c(=O)[nH]c1=O)c1ccccc1,inactive

# Test system: Influenza A virus
# Assay: Antiviral activity against influenza A virus H1N1; H3N2 infected in MDCK cells assessed as inhibition of virus-induced cytopathicity
# Format: functional, organism-based
# Settings: not given
# How it was run: (§3)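 MDCK cells, nearly confluent in microtiter plates, were infected with 100 CCID50 per well. After 1 h adsorption, the inoculum was washed off. Cells were incubated with graded compound concentrations (200, 40, 8…). Cytopathicity was recorded at completion in untreated infected controls.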
row,SMILES,inhibition
1,Nc1ccn(C/C=C\CNC(=O)c2ccc(F)cc2)c(=O)n1,inactive
2,O=C(NC/C=C\Cn1ccc(=O)[nH]c1=O)c1ccccc1,inactive
3,O=C(NC/C=C\Cn1cc(F)c(=O)[nH]c1=O)c1ccccc1,inactive

# Test system: Influenza B virus
# Assay: Antiviral activity against influenza B virus infected in MDCK cells assessed as inhibition of virus-induced cytopathicity
# Format: functional, organism-based
# Settings: not given
# How it was run: as §3
row,SMILES,inhibition
1,Nc1ccn(C/C=C\CNC(=O)c2ccc(F)cc2)c(=O)n1,inactive
2,O=C(NC/C=C\Cn1ccc(=O)[nH]c1=O)c1ccccc1,inactive
3,O=C(NC/C=C\Cn1cc(F)c(=O)[nH]c1=O)c1ccccc1,inactive

# Test system: HEL
# Assay: Cytotoxicity against HEL cells assessed as cell viability after 3 days by coulter counting
# Format: cell-based
# Settings: human, 72 h
# How it was run: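 HEL cells were seeded at 5 × 10³ cells/well and allowed to proliferate 24 h. Medium with test compound at different concentrations was then added, and cells were incubated 3 days at 37 °C. Cell number was counted by Coulter counter. CC50 (50% reduction in cell number versus untreated controls) was read from plots of cell number (% of control) against concentration.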
row,SMILES,Activity
1,Nc1ccn(C/C=C\CNC(=O)c2ccc(F)cc2)c(=O)n1,Non-toxic
2,O=C(NC/C=C\Cn1ccc(=O)[nH]c1=O)c1ccccc1,Non-toxic
3,O=C(NC/C=C\Cn1cc(F)c(=O)[nH]c1=O)c1ccccc1,Non-toxic

# Test system: Vero
# Assay: Cytotoxicity against african green monkey Vero cells assessed as cell viability after 3 days by coulter counting
# Format: cell-based
# Settings: chlorocebus sabaeus, 72 h
row,SMILES,Activity
1,Nc1ccn(C/C=C\CNC(=O)c2ccc(F)cc2)c(=O)n1,Non-toxic
2,O=C(NC/C=C\Cn1ccc(=O)[nH]c1=O)c1ccccc1,Non-toxic
3,O=C(NC/C=C\Cn1cc(F)c(=O)[nH]c1=O)c1ccccc1,Non-toxic

# Test system: HeLa
# Assay: Cytotoxicity against human HeLa cells assessed as cell viability after 3 days by coulter counting
# Format: cell-based
# Settings: 72 h
row,SMILES,Activity
1,Nc1ccn(C/C=C\CNC(=O)c2ccc(F)cc2)c(=O)n1,Non-toxic
2,O=C(NC/C=C\Cn1ccc(=O)[nH]c1=O)c1ccccc1,Non-toxic
3,O=C(NC/C=C\Cn1cc(F)c(=O)[nH]c1=O)c1ccccc1,Non-toxic

# Test system: MDCK
# Assay: Cytotoxicity against MDCK cells assessed as cell viability after 3 days by coulter counting
# Format: cell-based, Canis lupus familiaris
# Settings: dog, 72 h
row,SMILES,Activity
1,Nc1ccn(C/C=C\CNC(=O)c2ccc(F)cc2)c(=O)n1,Non-toxic
2,O=C(NC/C=C\Cn1ccc(=O)[nH]c1=O)c1ccccc1,Non-toxic
3,O=C(NC/C=C\Cn1cc(F)c(=O)[nH]c1=O)c1ccccc1,Non-toxic
